Test results as given in PMC3739880 (The FASEB Journal, 2011).

Tests used:
[1] = biological target: T1, S. cerevisiae Ddi1 (Saccharomyces cerevisiae, UniProt P40087); test: Proteinase inhibitor assay; assay type: cell-based; conditions: for inhibition at 25 µM: read-out: Y16141 Ddi1, Inhibition at 25 μM (%)
T1 sequence (P40087 1-428): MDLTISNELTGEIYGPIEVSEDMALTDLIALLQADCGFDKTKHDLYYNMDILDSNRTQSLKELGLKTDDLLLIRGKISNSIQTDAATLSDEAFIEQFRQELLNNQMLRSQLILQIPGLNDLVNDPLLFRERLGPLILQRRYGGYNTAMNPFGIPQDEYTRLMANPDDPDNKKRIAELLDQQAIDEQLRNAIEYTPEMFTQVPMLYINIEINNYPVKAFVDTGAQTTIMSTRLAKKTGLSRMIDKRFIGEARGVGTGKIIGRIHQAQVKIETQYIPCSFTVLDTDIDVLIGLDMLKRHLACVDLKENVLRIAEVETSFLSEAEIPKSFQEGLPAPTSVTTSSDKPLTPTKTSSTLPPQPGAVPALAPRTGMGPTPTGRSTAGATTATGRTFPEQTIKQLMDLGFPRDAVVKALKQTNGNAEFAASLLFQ
Method in brief: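 S. cerevisiae Ddi1 was expressed from pVTL260 in DDI1-knockout Y16141, transformed by lithium acetate. Colony precultured overnight at 30°C in selective minimal medium, then shaken 48 h at 30°C to A600 ~2 with or without inhibitor (25 μM, or a titration).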

[2] = tested on: L. amazonensis; conditions: read-out: IC50, inhibition of cellular growth and multiplication with L. amazonensis; parasites in culture; cited from earlier work
[3] = tested on: Y16141 cells expressing human ortholog of Ddi1; test: Yeast cell morphology, Y16141 with human Ddi1 construct; assay type: cell-based, S. cerevisiae; conditions: 25 μM inhibitor; yeast transformed to express the human ortholog of Ddi1
Method in brief: (§1)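 DDI1-knockout Y16141 carried pVTL260, either alone or encoding full-length Ddi1 orthologs, introduced by lithium acetate transformation. Grown 24 h at 30°C in selective minimal medium with or without 25 μM inhibitor. Morphology examined by phase-contrast microscopy at ×100, with images captured digitally. Fraction of cells with greatly enlarged morphology was recorded.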

[4] = tested on: wild-type S. cerevisiae BY4742; test: Proteinase inhibitor assay; assay type: cell-based; conditions: Saccharomyces cerevisiae, read-out: BY4742, inhibition at 25 μM (%)
Method in brief: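 Wild-type BY4742 colony precultured overnight at 30°C in selective minimal medium, then shaken 48 h at 30°C to A600 ~2 with or without 25 μM inhibitor. Cells pelleted by centrifugation. Supernatant protein measured by RC DC assay with BSA standard and expressed as mg secreted per mg dry weight of pellet dried at 100°C. n=6.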

[5] = biological target: T2, human Ddi1 (Homo sapiens, UniProt Q8WTU0); test: Proteinase inhibitor assay; assay type: cell-based; conditions: for inhibition at 25 µM: read-out: Y16141 human, Inhibition at 25 μM (%)
T2 sequence (Q8WTU0 1-396): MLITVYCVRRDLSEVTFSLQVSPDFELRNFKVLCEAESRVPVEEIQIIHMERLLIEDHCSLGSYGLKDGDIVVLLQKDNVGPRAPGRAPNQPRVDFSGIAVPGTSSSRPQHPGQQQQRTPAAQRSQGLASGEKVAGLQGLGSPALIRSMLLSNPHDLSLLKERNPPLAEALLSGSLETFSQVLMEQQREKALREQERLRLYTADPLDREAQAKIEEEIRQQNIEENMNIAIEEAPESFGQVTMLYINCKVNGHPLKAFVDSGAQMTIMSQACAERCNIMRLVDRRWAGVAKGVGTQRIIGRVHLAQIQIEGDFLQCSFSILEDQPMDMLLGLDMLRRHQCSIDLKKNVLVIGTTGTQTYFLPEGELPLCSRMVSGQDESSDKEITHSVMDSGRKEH
Method in brief: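 Yeast DDI1-knockout Y16141 (BY4742 derivative) carrying the human Ddi1 ortholog in pVTL260, grown in selective minimal medium. Cultures shaken 48 h at 30°C to A600 ~2 with or without inhibitor (25 μM, or titrated). Supernatant protein measured against a BSA standard and expressed per mg dried-pellet weight. IC50 from a 4-parameter logistic fit. Means ± se, n=6.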

[6] = tested on: Y16141 cells transformed with pVTL260 plasmid; test: Yeast cell morphology, knockout yeast transformed with plasmid alone; assay type: cell-based, S. cerevisiae; conditions: 25 μM inhibitor
Method in brief: as §1

[7] = biological target: T3, Leishmania Ddi1 (Leishmania major, UniProt I7HUG0); test: Proteinase inhibitor assay; assay type: cell-based, L. major; conditions: for inhibition at 25 µM: read-out: Y16141 Leishmania, Inhibition at 25 μM (%)
T3 sequence (I7HUG0 148-390): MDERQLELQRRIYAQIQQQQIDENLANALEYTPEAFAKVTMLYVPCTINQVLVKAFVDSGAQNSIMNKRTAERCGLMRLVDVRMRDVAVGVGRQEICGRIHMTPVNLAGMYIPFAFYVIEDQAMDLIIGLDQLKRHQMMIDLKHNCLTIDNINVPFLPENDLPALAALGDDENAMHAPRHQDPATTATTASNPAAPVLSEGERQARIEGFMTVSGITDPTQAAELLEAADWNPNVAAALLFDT

[8] = tested on: Y16141 cells expressing L. major Ddi1 ortholog; test: Yeast cell morphology, Y16141 with Leishmania Ddi1 construct; assay type: cell-based, S. cerevisiae; conditions: 25 μM inhibitor, 24 h
Method in brief: as §1

[9] = tested on: Leishmania donovani; conditions: cited from earlier work
[10] = tested on: L. infantum; conditions: cited from earlier work
[11] = tested on: L. major; conditions: read-out: IC50, growth inhibition in L. major; parasites in culture; cited from earlier work
[12] = tested on: Y16141 cells expressing Saccharomyces Ddi1; test: Yeast cell morphology, Y16141 with Saccharomyces Ddi1 construct; assay type: cell-based, S. cerevisiae; conditions: 25 μM inhibitor, 24 h
Method in brief: as §1

Structure (SMILES) | inhibition at 25 µM [1] [%] | IC50 [2] [µM] | effect on cell morphology [3] | inhibition at 25 µM [4] [%] | IC50 [5] [µM] | inhibition at 25 µM [5] [%] | effect on cell morphology [6] | IC50 [7] [µM] | Hill slope factor ([7]; Y16141 expressing the L. major Ddi1 ortholog, Eq. 1 fit) | inhibition at 25 µM [7] [%] | cells with greatly enlarged morphologies (% of cells) [8] | sensitivity of Leishmania donovani [9] | sensitivity of L. infantum [10] | IC50 [11] [µM] | IC50 [1] [µM] | cells with greatly enlarged morphologies (% of cells) [12]
Cc1c(O)cccc1C(=O)N[C@@H](CSc1ccccc1)[C@H](O)CN1C[C@H]2CCCC[C@H]2C[C@H]1C(=O)NC(C)(C)C [Nelfinavir] | 40 | 15 | no effects | 50 | 3.4 ± 0.4 | 97 | no effects | 0.44 ± 0.03 | 0.72 ± 0.04 | 100 | ~95 % of cells | tens of micromolar range | tens of micromolar range | – | – | –
CC(C)(C)NC(=O)[C@@H]1C[C@@H]2CCCC[C@@H]2CN1C[C@@H](O)[C@H](Cc1ccccc1)NC(=O)[C@H](CC(N)=O)NC(=O)c1ccc2ccccc2n1 [Saquinavir] | 24 | – | – | 31 | – | 18 | – | 2.8 ± 0.3 | – | 100 | – | – | – | 7 | – | –
CC(C)(C)NC(=O)[C@@H]1CN(Cc2cccnc2)CCN1C[C@@H](O)C[C@@H](Cc1ccccc1)C(=O)N[C@H]1c2ccccc2C[C@H]1O [Indinavir] | 24 | – | – | 36 | – | 38 | – | 3 ± 0.2 | – | 100 | – | – | – | 8 | – | –
CCC[C@@]1(CCc2ccccc2)CC(O)=C([C@H](CC)c2cccc(NS(=O)(=O)c3ccc(C(F)(F)F)cn3)c2)C(=O)O1 [Tipranavir] | 86 | – | – | 58 | 1.5 ± 0.2 | 90 | – | 2.9 ± 0.2 | – | 97 | – | – | – | – | – | –
Cc1cccc(C)c1OCC(=O)N[C@@H](Cc1ccccc1)[C@@H](O)C[C@H](Cc1ccccc1)NC(=O)[C@H](C(C)C)N1CCCNC1=O [Lopinavir] | 6 | 16 | – | 6 | – | 0 | – | 56 ± 4 | – | 38 | – | – | – | – | – | –
CC(C)c1nc(CN(C)C(=O)N[C@H](C(=O)N[C@@H](Cc2ccccc2)C[C@H](O)[C@H](Cc2ccccc2)NC(=O)OCc2cncs2)C(C)C)cs1 [Ritonavir] | 0 | – | – | 1 | – | 3 | – | – | – | 22 | – | – | – | – | – | –
CC(C)CN(C[C@@H](O)[C@H](Cc1ccccc1)NC(=O)O[C@H]1CCOC1)S(=O)(=O)c1ccc(N)cc1 [Amprenavir] | 95 | 62 | no effects | 91 | – | 9 | no effects | 5.7 ± 0.7 | – | 100 | – | – | – | – | 2.8 ± 0.2 | ~75 % of cells
